Cytotoxicity, T/C corr and Cytocidal effect data for four compounds are collected here from ChEMBL document CHEMBL1135613, “Soluble tetraarylporphyrin-platinum conjugates as cytotoxic and phototoxic antitumor agents” (J Med Chem, 2002).

Common to all, as to type: cell-based
Common to all, as to settings: human

The test system of data set [1] is TCC-SUP. Nature of the data set: Cytotoxicity of compound in dark was determined at 1 uM in TCC-SUP transitional bladder cancer cells; No statistically significant cytotoxicity.
Data set [2] relates to TCC-SUP. In words: Cytotoxicity of compound in light was determined at 1 uM in TCC-SUP transitional bladder cancer cells; Marked light-induced toxicity.
For data set [3], the system named is TCC-SUP. In words: Cytotoxicity of compound was determined from treated to that of control TCC-SUP cells. The procedure, abridged:
(§1)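 Kinetic (multiple-point) chemosensitivity assay: TCC-SUP cells (passage 56) seeded in microplates, drug added after 48 h at 1, 5 and 10 µM from 10 mM stocks, 0.1% (v/v) final solvent. Medium left unchanged; growth followed by absorbance at 578 nm up to 144 h. T/C corr. = (T−C0)/(C−C0)×100; cytocidal effect = (C0−T)/C0×100 when T<C0.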

The subject of data set [4] is TCC-SUP. Nature of the data set: Cytotoxicity of compound in dark was determined at 10 uM in TCC-SUP transitional bladder cancer cells; No statistically significant cytotoxicity.
Data set [5] concerns TCC-SUP. In words: Cytotoxicity of compound in dark was determined at 5 uM in TCC-SUP transitional bladder cancer cells; No statistically significant cytotoxicity.
Data set [6] concerns TCC-SUP. Nature of the data set: Photoxicity of compound in light was determined at 1 uM in TCC-SUP transitional bladder cancer cells; Marked light-induced toxicity.
Data set [7] has as its system TCC-SUP. In words: Cytotoxicity of compound was determined from treated to that of control on the proliferation of TCC-SUP cells at 5 uM. The procedure, abridged:
as §1

Data set [8] deals with TCC-SUP. In words: Cytocidal of compound was determined from 10 uM in TCC-SUP cells incubated for 144 hr. The procedure, abridged:
as §1

For data set [9], the system named is TCC-SUP. Nature of the data set: Cytotoxicity of compound was determined from treated to that of control on the proliferation of TCC-SUP cells at 1 uM. The procedure, abridged: as §1

For `COCCOCCOc1ccc(-c2c3nc(c(-c4ccc(OCCOCCOC)cc4)c4ccc([nH]4)c(-c4ccc(OC(C(=O)O)C(=O)O)cc4)c4nc(c(-c5ccc(OCCOCCOC)cc5)c5ccc2[nH]5)C=C4)C=C3)cc1`, the figures for the Cytotoxicity result with TCC-SUP [1] and in the data set on TCC-SUP [2] were “No effect” and “Marked light-induced toxicity”, respectively. In the data set with TCC-SUP [3], this compound returned a T/C corr of 37%.
On to `COCCOCCOCCOCCOCCOCCOCCOCCOCCOCCOCCOCCOCCOCCOCCOCCOCCOc1ccc(-c2c3nc(c(-c4ccc(OCCOCCOCCOCCOCCOCCOCCOCCOCCOCCOCCOCCOCCOCCOCCOCCOCCOC)cc4)c4ccc([nH]4)c(-c4ccc(OC(C(=O)O)C(=O)O)cc4)c4nc(c(-c5ccc(OCCOCCOCCOCCOCCOCCOCCOCCOCCOCCOCCOCCOCCOCCOCCOCCOCCOC)cc5)c5ccc2[nH]5)C=C4)C=C3)cc1`, for which, in the data set with TCC-SUP [4], the Cytotoxicity entry is given as “No effect”.
Turning to `COCCOCCOCCOc1ccc(-c2c3nc(c(-c4ccc(OCCOCCOCCOC)cc4)c4ccc([nH]4)c(-c4ccc(OC(C(=O)O)C(=O)O)cc4)c4nc(c(-c5ccc(OCCOCCOCCOC)cc5)c5ccc2[nH]5)C=C4)C=C3)cc1`, the Cytotoxicity result in the data set with TCC-SUP [5] is listed as “No effect”; in the data set on TCC-SUP [6], “Marked light-induced toxicity”. Further, in the data set with TCC-SUP [3], the T/C corr is 37%.
Regarding “Diammine[2-(4-{10,15,20-tris[4-(1,4,7,10-tetraoxaundecyl)phenyl]porphyrin-5-yl}phenoxy)malonato]platinum-(II)”, the results for the T/C corr in the data set with TCC-SUP [7] and in the data set on TCC-SUP [9] were 2.8% and 26.2%, respectively. Further, the Cytocidal effect with TCC-SUP [8] worked out at 17.1%.
